In the library only some 2.8% were active in any assay of this set; here they are far more common.
HTR2A ag: agonists of mouse serotonin 5-HT2A receptor (HTR2A); AID 624169; CHO-K1 mHTR2A beta-arrestin complementation, luminescence; percent of 30 µM serotonin response; activation, % at 7.6 µM; 360,000 tested, 0.66% active;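 active = activation above a run cutoff, the mean activation of all tested compounds plus 3 SD, cut at about 14% in these data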;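 note: 0% = plate median of compound wells and 100% = 30 µM serotonin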
EBI2 block: antagonists of human EBI2 receptor; inhibition, % at 5 µM; P32249; 360,000 tested, 0.81% active; EBI2 beta-arrestin recruitment, luminescence, 7a,25-OHC stimulated; AID 651636; in the data active = inhibition above about 38%;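 note: enzyme fragment complementation signal reports receptor beta-arrestin coupling in cells; 0% = agonist plus DMSO wells and 100% = wells without agonist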
Target sequence (P32249 whole entry, looked up, the tested form may be a part): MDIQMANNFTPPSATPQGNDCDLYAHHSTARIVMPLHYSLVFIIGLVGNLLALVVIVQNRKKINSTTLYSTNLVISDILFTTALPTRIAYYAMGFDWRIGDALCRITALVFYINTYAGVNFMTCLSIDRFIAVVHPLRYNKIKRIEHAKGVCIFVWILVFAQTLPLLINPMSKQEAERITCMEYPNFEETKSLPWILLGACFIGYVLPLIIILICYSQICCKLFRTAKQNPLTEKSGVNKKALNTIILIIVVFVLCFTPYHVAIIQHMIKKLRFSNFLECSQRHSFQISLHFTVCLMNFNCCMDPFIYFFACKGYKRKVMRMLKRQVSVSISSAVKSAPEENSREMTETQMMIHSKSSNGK
MC4R antag cAMP: antagonists of human melanocortin 4 receptor (MC4R) | P32245 | MC4R-expressing cells, MTII-stimulated cAMP, LANCE TR-FRET | inhibition, % at 6.5 µM | 360,000 tested, 0.48% active | AID 540295;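 active = inhibition above its plate's cutoff, the mean of tested wells on that plate plus 3 SD, cut at about 29% in these data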;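 note: 0% = Melanotan II alone and 100% = Melanotan II plus saturating MCL0020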
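System: U2OS-MC4R stable cell line; Technique: Eu-cAMP/anti-cAMP TR-FRET, emission 671 nm; Repeats: single well per compound; Also added: Melanotan II; Dosing: one concentration, 6.5 µM nominal; Schedule: 30-min compound, 1-h challenge, 1-h detection, room temperature.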
MC4R ag barr: activates human MC4R beta-arrestin recruitment | P32245 | U2OS MC4R beta-arrestin complementation, luminescence; percent of melanotan II response, DMSO zero | activation, % at 8.9 µM | 360,000 tested, 0.98% active;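 active = activation above a per-plate cutoff, the mean activation of sample wells on that plate plus 3 SD, cut at about 8% in these data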
EBI2 antag conf: confirmation of human EBI2 receptor antagonists; EBI2 beta-arrestin luminescence, 7a,25-OHC antagonism; 2,400 tested, 29% active; inhibition, % at 5 µM; AID 651997; shares compounds with EBI2 block;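 active = inhibition of at least 50%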
EBI2 agonist: counter-screen for EBI2 antagonists: EBI2 agonist activity | shares compounds with EBI2 block | EBI2-expressing cells, agonist mode, luminescence, 60 min; 0% vehicle, 100% 7α,25-dihydroxycholesterol control | activation, % at 5 µM | 2,400 tested, under 10 active | AID 652000;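 active = activation of at least 50%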
bGal cs: beta-galactosidase inhibition counter-screen. shares compounds with EBI2 block. 2,400 tested, 1% active. inhibition, % at 5 µM. purified beta-galactosidase, luminescent Galacton Star, 15 min. AID 652176;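 active = replicate-average signal at least 3 plate SD below neutral wells, shown as high inhibition, flagging enzyme-inhibiting false positives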;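 note: 0% = DMSO wells with enzyme and 100% = wells lacking enzyme; higher means stronger loss of beta-gal luminescence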
An asterisk follows results filed as active; / = not tested or not shown.

SMILES	HTR2A ag	EBI2 block	MC4R antag cAMP	MC4R ag barr	EBI2 antag conf	EBI2 agonist	bGal cs
COc1ccc(CN2CCN(C(=O)c3ccc(-c4ccccc4)cc3)CC2)c(OC)c1OC	-1	68*	0	-2	49	0	-19
COc1ccccc1N1CCN(C(=O)c2oc3ccc(F)cc3c2C)CC1	-1	27	0	2	/	/	/
NC(=O)C1CCN(C(=O)c2cc(Cl)c3c(c2)OCCO3)CC1	8	-4	1	-1	/	/	/
COCCNC(=O)C1(C)CCCN(Cc2ccccc2N(C)C)C1 (configuration not stated)	2	-12	1	-3	/	/	/
Cc1ccc(NCCc2ccc(C)nc2)cc1	5	47*	7	-3	21	1	10
CCc1nc2ccc(C(=O)NCCOc3ccc(OC)cc3)cn2c1N(C)CCCc1ccccc1	-2	58*	3	0	43	-1	-8
CCN(CC(=O)NCc1ccc(F)cc1)C(=O)/C=C/c1ccc(OC)cc1	-10	62*	-1	1	57*	0	8
CN(C)C(CNC(=O)c1cccc(S(=O)(=O)Nc2ccc(SC(F)F)cc2)c1)c1ccccc1 (configuration not stated)	-13	2	-2	-1	/	/	/
N#Cc1c(-c2ccccc2)c(-c2ccccc2)nn(CC(=O)NNC(=O)Nc2ccc(Cl)c(Cl)c2)c1=O	-2	79*	-12	-3	22	1	7
N#Cc1ccc(C(=O)N2CCN(S(=O)(=O)c3ccc(Cl)s3)CC2)cc1	-8	56*	-5	-2	31	0	7
CC1(c2nc3ccccc3cc2C#N)OCCO1	-2	-5	0	-2	/	/	/
COc1ccccc1C1CCN(C(=O)c2ccc(Cl)cc2)CC1	-5	88*	1	1	70*	2	5
CCNC(=O)C1(C)CCN(Cc2ccc(OC(F)(F)F)cc2)C1 (configuration not stated)	-2	2	-3	-2	/	/	/
N#CCCn1cc(/C=C(\C#N)c2nc3ccccc3s2)c(-c2ccc(F)cc2)n1	0	46*	7	-1	34	-1	-19
O=C(O)C1(Nc2ccc(Br)cc2)CCCC1	6	-3	2	-1	/	/	/
O=C(/C=C/c1ccc(F)cc1)NNC(=O)CCN1CCN(Cc2ccccc2)CC1	-4	42*	7	-1	5	0	5
OCCc1c[nH]c2cc(F)ccc12	1	-2	14	1	/	/	/
Oc1ccc(C[C@H]2CNC(=S)N2CC2CCCN2C[C@H](Cc2ccc(O)cc2)N2C[C@H](Cc3ccccc3)N(CCc3ccccc3)C2=S)cc1 (some centres not stated)	-9	42*	8	-3	17	0	8
COc1ccc(-c2cc(C(=O)N3CCN(c4ccccc4OC)CC3)no2)cc1	2	68*	16	-1	42	-2	-10
Cc1cccc(/C=N/NC(=O)c2cc(-c3cccnc3)nc3c2c(C)nn3-c2ccccc2)c1	4	43*	2	-1	38	-1	-16
CN(Cc1ccccc1)C(=O)COC(=O)c1cc(=O)c2ccccc2o1	0	5	14	1	/	/	/
COc1ccc(-c2oc3ccc(N4CCOCC4)cc3c2C#CCO)cc1	10	11	20	1	/	/	/
CCOC(=O)C1=C(O)/C(=C/c2cc(OC)c(OC)c(OC)c2)SC1=Nc1ccc(OC)cc1	3	62*	-7	8.3*	55*	-2	-12
COC(=O)c1ccc2nc(C3CCCCC3)c(Cc3ccccc3)n2c1	2	51*	/	/	65*	-1	-17
CCOC(=O)C1=C[C@@H](C(C)(C)C)N(S(=O)(=O)c2ccc(C)cc2)[C@H]1c1ccccc1	-1	-5	/	/	/	/	/
SMILES	HTR2A ag	EBI2 block	MC4R antag cAMP	MC4R ag barr	EBI2 antag conf	EBI2 agonist	bGal cs
CSc1nc(=O)[nH]nc1Sc1ccccc1	-2	-14	14	-4	/	/	/
Cc1ccc(S(=O)(=O)N[C@H](C(=O)OCC(=O)N2N=C(c3ccc(Cl)cc3)CC2c2ccco2)C(C)C)cc1 (some centres not stated)	-2	44*	8	-2	53*	-1	-16
CC(=O)Nc1ccc(CN(C)c2c(C)nc3ccc(C(=O)NCCCN4CCCC4=O)cn23)cc1	-2	-4	6	0	/	/	/
CCn1c(O)c(/C=C2\C=Nc3ccccc32)sc1=Nc1ccccc1	-2	53*	3	5	38	0	2
COC1=CC(=O)OC(c2cccc([N+](=O)[O-])c2)C1 (configuration not stated)	-5	-8	/	/	/	/	/
Cc1ccc(Oc2nc3ccccn3c(=O)c2/C=C(\C#N)C(=O)Nc2c(C)n(C)n(-c3ccccc3)c2=O)c(C)c1	-4	63*	10	-2	58*	2	3
CCCOc1ccc(C(=O)N2CCN(c3ccc(NC(=O)CC)cc3Cl)CC2)cc1	4	70*	7	-2	59*	0	3
COc1cccc(-c2ccccc2C2=CC(=O)CC(C)(C)C2=O)c1	-2	-8	-1	-2	/	/	/
O=C(Nc1nnc([C@H]2C[C@H](O)[C@@H](CO)O2)s1)Nc1ccc(F)cc1F	0	-25	3	-1	/	/	/
CC(=O)Nc1cccc(Nc2cnccn2)c1	2	-7	/	/	/	/	/
O=C(N/N=C/c1ccc(Cl)cc1Cl)c1ccncc1	-1	-19	2	-2	/	/	/
O=C(CN1CCN(S(=O)(=O)c2ccccc2)CC1)Nc1ccc(Cl)c(Cl)c1	-3	61*	12	-1	45	1	-2
C[C@H](CO)N1C[C@H](C)[C@@H](CN(C)Cc2ccncc2)Oc2c(NS(=O)(=O)c3cccs3)cccc2C1=O	0	-11	0	1	/	/	/
CC(=O)Nc1ccc(/C=C/c2nc3ccccc3o2)cc1	-1	16	2	-1	/	/	/
O=C(N/N=C/c1ccccn1)c1cc(-c2ccc(Cl)cc2)nc2ccccc12	-8	72*	-5	-5	78*	-2	-7
CCOC(=O)C1CCN(C(=O)c2cc3cc(F)ccc3[nH]2)CC1	1	62*	14	0	41	3	0
COc1ccc([C@H]2CC(=O)C=C(c3ccc(Cl)c(F)c3)C2)cc1	1	51*	-6	0	52*	-1	-6

Screens deposited in PubChem by several laboratories.
